Source: paper PMC9732910 (Genes & Development, 2022)
“Also recorded” adds a separate entry of the source. *1 amine or outer side, *2 acyl side, *3 side chain or, on linkers, in order; H or OH if unused. Where a SMILES comes first, the peptide text is derived from it. Bridges are numbered along the chain shown (N, C = ends). Primed or numbered codes have the meaning given here. Where no end group is shown, it is not given here. The star is where a group is joined. Lys(Biotin) = O=C(CCCC[C@@H]1SC[C@@H]2NC(=O)N[C@@H]21)NCCCC[C@H](N[*:1])C(=O)[*:2]; PEG3′ = PEG3 spacer coupled to the N-terminus before Fmoc-Lys(Biotin); FITC = O=C1OC2(c3ccc(O)cc3Oc3cc(O)ccc32)c2ccc(NC(=S)*)cc21; mXylylene = c1cc(C[*:1])cc(C[*:2])c1

T1: KLHL20 (Homo sapiens, UniProt Q9Y2M5)
T1 sequence (Q9Y2M5 1-609): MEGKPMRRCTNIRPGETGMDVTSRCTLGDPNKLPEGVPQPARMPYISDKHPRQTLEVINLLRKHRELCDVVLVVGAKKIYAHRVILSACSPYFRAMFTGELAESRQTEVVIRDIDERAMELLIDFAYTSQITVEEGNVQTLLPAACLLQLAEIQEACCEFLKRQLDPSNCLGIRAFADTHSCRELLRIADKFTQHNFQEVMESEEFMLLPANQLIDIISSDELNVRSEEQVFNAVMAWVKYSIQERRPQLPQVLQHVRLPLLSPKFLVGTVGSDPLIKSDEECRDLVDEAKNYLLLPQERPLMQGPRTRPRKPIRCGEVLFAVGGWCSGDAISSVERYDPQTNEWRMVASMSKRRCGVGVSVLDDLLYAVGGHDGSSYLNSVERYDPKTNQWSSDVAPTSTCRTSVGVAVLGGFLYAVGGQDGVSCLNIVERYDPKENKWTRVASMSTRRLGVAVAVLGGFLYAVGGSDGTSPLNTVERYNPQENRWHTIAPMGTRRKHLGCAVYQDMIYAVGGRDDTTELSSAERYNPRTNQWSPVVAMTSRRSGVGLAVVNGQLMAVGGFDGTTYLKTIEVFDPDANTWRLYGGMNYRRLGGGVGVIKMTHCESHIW

T2: KLHL20^K498A (Homo sapiens, UniProt Q9Y2M5, K498A)
T2 sequence (Q9Y2M5 317-603 K498A): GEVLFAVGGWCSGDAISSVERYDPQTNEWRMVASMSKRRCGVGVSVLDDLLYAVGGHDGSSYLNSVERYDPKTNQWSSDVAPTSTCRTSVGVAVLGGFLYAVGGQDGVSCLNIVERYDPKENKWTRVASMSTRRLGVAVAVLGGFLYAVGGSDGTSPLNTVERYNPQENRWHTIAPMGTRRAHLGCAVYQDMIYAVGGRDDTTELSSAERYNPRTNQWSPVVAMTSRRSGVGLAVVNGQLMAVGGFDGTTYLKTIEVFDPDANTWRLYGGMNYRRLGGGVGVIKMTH

T3: KLHL20^H499G (Homo sapiens, UniProt Q9Y2M5, H499G)
T3 sequence (Q9Y2M5 317-603 H499G): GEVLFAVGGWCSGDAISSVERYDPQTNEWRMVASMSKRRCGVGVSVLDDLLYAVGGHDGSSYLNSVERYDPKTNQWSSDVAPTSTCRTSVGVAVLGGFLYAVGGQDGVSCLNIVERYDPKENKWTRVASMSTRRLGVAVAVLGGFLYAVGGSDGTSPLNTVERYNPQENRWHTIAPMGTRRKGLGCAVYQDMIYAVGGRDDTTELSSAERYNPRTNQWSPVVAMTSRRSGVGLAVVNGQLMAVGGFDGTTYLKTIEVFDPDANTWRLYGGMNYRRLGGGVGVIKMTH

T4: KLHL20^L592G (Homo sapiens, UniProt Q9Y2M5, L592G)
T4 sequence (Q9Y2M5 317-603 L592G): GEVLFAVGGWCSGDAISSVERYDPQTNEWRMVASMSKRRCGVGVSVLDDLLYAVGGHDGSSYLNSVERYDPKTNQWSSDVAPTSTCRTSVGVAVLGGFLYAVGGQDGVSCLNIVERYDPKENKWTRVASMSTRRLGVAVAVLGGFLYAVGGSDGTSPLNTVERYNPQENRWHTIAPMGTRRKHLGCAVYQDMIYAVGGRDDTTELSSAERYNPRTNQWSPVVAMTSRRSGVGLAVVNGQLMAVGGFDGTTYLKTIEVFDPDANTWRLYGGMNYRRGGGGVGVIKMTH

T5: KLHL12 (Homo sapiens, UniProt Q53G59)
T5 sequence (Q53G59 1-568): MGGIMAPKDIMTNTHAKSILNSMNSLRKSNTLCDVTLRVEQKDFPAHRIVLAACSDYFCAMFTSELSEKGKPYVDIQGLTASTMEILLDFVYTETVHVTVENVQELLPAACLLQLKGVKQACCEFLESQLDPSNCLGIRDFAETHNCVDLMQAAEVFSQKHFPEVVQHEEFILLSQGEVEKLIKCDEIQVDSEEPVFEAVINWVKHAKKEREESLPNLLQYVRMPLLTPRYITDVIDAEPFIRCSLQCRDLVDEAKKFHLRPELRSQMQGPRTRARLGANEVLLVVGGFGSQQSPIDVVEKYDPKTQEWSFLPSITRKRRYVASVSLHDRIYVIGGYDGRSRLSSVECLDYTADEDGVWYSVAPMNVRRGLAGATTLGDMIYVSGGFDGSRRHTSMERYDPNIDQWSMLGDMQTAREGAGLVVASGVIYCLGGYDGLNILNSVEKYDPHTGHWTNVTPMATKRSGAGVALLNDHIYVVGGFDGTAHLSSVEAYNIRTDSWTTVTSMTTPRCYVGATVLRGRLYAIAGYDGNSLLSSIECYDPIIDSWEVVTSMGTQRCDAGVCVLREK

T6: KLHL20 Kelch domain (human, UniProt Q9Y2M5 317-603)
T6 sequence (looked up): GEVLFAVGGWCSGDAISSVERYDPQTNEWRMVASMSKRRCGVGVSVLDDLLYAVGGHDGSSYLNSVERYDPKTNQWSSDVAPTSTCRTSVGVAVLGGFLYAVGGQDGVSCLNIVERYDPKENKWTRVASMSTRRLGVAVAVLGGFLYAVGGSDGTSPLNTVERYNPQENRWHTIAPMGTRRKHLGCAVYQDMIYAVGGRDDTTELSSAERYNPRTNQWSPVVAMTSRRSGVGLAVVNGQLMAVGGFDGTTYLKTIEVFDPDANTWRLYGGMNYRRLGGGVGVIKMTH

B1: FITC-labeled linear LPDLV peptide (peptide)
peptide: {FITC}-LPDLV-NH2
B2: FITC-labeled macrocycle CPDLVC (peptide)
peptide: {FITC}-CPDLVC-NH2
modifications: linker 1-6 via mXylylene
B3: FITC-labeled BTR2000 (macrocycle CPDLC) (peptide)
peptide: {FITC}-CPDLC-NH2
modifications: linker 1-5 via mXylylene

Columns and labels:
BRD2, BRD3, and BRD4 = test: Degradation of BET proteins BRD2, BRD3 and BRD4 in PC3 cells; assay type: cell-based, human; details: 5 μM, 4 h
Summary of the method: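 PC3 cells in DMEM with 10% FBS were plated in 24-well plates 24 h before dosing. They got fresh medium with 5 μM test compound or reference degraders, or DMSO as reference, for 4 h. Cells were washed in TBS/0.05% Tween 20 and lysed in Tris pH 7.5, NaCl, deoxycholate, glycerol, Triton X-100 and inhibitor buffer. BET proteins were read by Western blot.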

PC3 cells = test: Cell proliferation, CellTiter-Glo 2.0, PC3; assay type: cell-based, human; details: PC3, 24, 72, and 96 h
Summary of the method: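 PC3 prostate cancer cells in DMEM with 10% FBS were seeded in 96-well plates at 50% confluency 24 h beforehand. They were switched to fresh medium with different concentrations of test compound or reference degraders (DMSO-volume negative control) for 24, 72 and 96 h. Cell titre was measured by CellTiter-Glo 2.0 luminescence; SD, N = 3.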

MDA-MB-231 cells = test: Cell proliferation, CellTiter-Glo 2.0, MDA-MB-231; assay type: cell-based, human; details: MDA-MB-231, 24h, 72h and 96h
Summary of the method: (§1)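 Cells kept in DMEM with 10% FBS and seeded in 96-well plates at 50% confluency 24 h before treatment. Medium was then replaced with fresh medium holding the test compound at varying concentrations, or an equal volume of DMSO as negative control. Viable cell titre was read at the end of treatment by CellTiter-Glo 2.0 luminescence.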

hTERT-BJ1 cells = test: Cytotoxicity in normal human cell line, CellTiter-Glo 2.0; assay type: cell-based; details: hTERT-BJ1, 24h, 72h and 96h
Summary of the method: as §1

KLHL20 [1] = target: T1, KLHL20; assay type: binding; details: PC3 lysates, immobilized compound
Summary of the method: (§2)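 Biotinylated test compound (430 nM) was captured on BSA-blocked NeutrAvidin magnetic beads for 1 h at 4°C. Beads were incubated with PC3 lysate diluted 1:7 to 1.6 mg/mL total protein in TBS, 1 mM DTT, 0.1% BSA and protease/phosphatase inhibitors for 1 h at 4°C. After three TBS/DTT/BSA washes, bound proteins were eluted in Laemmli buffer with 5% BME for Western blotting.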

KLHL20^K498A = target: T2, KLHL20^K498A; test: FP binding to KLHL20 Kelch mutant K498A; details: FITC-labeled BTR2000
Summary of the method: (§3)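 His-tagged wild-type or quick-change point-mutant KLHL20 Kelch domain was expressed in E. coli Rosetta (DE3) (0.3 mM IPTG, 18°C overnight). It was Ni-NTA purified and dialysed into TBS pH 7.5 with 1 mM DTT. Protein at 0–15 μM was incubated with 20 nM FITC-labelled peptide for 30 min at 4°C in 1× TBS/1 mM DTT. FP was read at 485/528 nm; LAAAV peptide served as negative control.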

KLHL20^H499G = target: T3, KLHL20^H499G; test: FP binding to KLHL20 Kelch mutant H499G; details: FITC-labeled BTR2000
KLHL20^L592G = target: T4, KLHL20^L592G; test: FP binding to KLHL20 Kelch mutant L592G; details: FITC-labeled BTR2000
Summary of the method: as §3

KLHL12 = target: T5, KLHL12; assay type: binding; details: PC3 lysates, immobilized compound
Summary of the method: as §2

KLHL20 [2] = target: T1, KLHL20; test: MS-based proteomics of pull-down eluates from PC3 lysates; assay type: binding; details: N = 3, control called PGL control in Table S1
Summary of the method: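 NeutrAvidin Dynabeads were blocked with 0.1% BSA for 2 h at 4°C and loaded with 430 nM biotinylated compound for 1 h at 4°C. PC3 lysate (1:7 diluted, 1.6 mg/mL total protein, TBS/1 mM DTT/0.1% BSA/inhibitors) was bound for 1 h at 4°C. Beads were washed three times, eluted in Laemmli/5% BME and in-gel trypsin-digested. Eluates were analysed by LC-MS/MS with label-free quantification.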

KLHL20 Kelch domain = target: T6, KLHL20 Kelch domain; test: fluorescence polarisation

Row | Molecule | BET protein degradation (BRD2, BRD3, and BRD4) | enrichment / binding of KLHL20 in pull-down (KLHL20 [1]) | Kd (KLHL20 Kelch domain) [nM] | further results
1 | Cc1ncsc1-c1ccc(CNC(=O)[C@@H]2C[C@@H](O)CN2C(=O)[C@@H](NC(=O)COCCOCCOCCNC(=O)C[C@@H]2N=C(c3ccc(Cl)cc3)c3c(sc(C)c3C)-n3c(C)nnc32)C(C)(C)C)cc1 [MZ1] | showed efficacy | – | – | cell growth inhibition (PC3 cells): higher efficiency than BTR2004; cell growth inhibition (MDA-MB-231 cells): higher efficiency than BTR2004; normal cell cytotoxicity (hTERT-BJ1 cells): some degree of cytotoxicity
2 | CPGAC: cyclized double-mutant of BTR2000 used as pull-down control ({Lys(Biotin)-PEG3′}-CPGAC-NH2; linker 1-5 via mXylylene) | – | no binding to KLHL20 | – | –
3 | Cc1sc2c(c1C)C(c1ccc(Cl)cc1)=N[C@@H](CC(=O)NCCCCNC(=O)COc1cccc3c1C(=O)N(C1CCC(=O)NC1=O)C3=O)c1nnc(C)n1-2 (stereo partly shown) [dBET1] | showed efficacy | – | – | normal cell cytotoxicity (hTERT-BJ1 cells): some degree of cytotoxicity
4 | CC(C)C[C@@H]1NC(=O)[C@H](CC(=O)O)NC(=O)[C@@H]2CCCN2C(=O)[C@@H](NC(=S)Nc2ccc3c(c2)C(=O)OC32c3ccc(O)cc3Oc3cc(O)ccc32)CSCc2cccc(c2)CSC[C@@H](C(N)=O)NC1=O [BTR2000] ({FITC}-CPDLC-NH2; linker 1-5 via mXylylene) | – | successfully enriched KLHL20 | – | binding to KLHL20^K498A relative to wild type (KLHL20^K498A): important for BTR2000 binding; binding to KLHL20 H499 mutant relative to wild type (KLHL20^H499G): more prominent loss in binding; binding to KLHL20^L592G relative to wild type (KLHL20^L592G): more prominent loss in binding; enrichment of KLHL12 in pull-down (KLHL12): not KLHL12; log2 fold change BTR2000/CPGAC of KLHL20 (KLHL20 [2]): 11
5 | COc1cc(C(=O)NCCOCCOCCOCCNC(=O)C[C@@H]2N=C(c3ccc(Cl)cc3)c3c(sc(C)c3C)-n3c(C)nnc32)ccc1NC(=O)[C@@H]1N[C@@H](CC(C)(C)C)[C@](C#N)(c2ccc(Cl)cc2F)[C@H]1c1cccc(Cl)c1F [A1874] | not effective; also recorded: ineffective | – | – | –
6 | cyclized CPGLC: BTR2000 with the aspartic acid mutated; KLHL20-binding deficient cyclized peptide ({Lys(Biotin)-PEG3′}-CPGLC-NH2; linker 1-5 via mXylylene) | – | no binding to KLHL20 | – | –
7 | cyclized CPDAC: BTR2000 with the leucine mutated; KLHL20-binding deficient cyclized peptide (CPDAC-NH2; linker 1-5 via mXylylene) | – | no binding to KLHL20 | – | –
8 | B1 | – | – | > 5000 | –
9 | B2 | – | – | ~600 | –
10 | B3 | – | – | ~600 | –
